Screens: PubChem BioAssay, several laboratories
Arr AP2 block: blocks beta-arrestin peptide binding to AP2 adaptin | FITC-arrestin peptide / GST-AP2 beads, flow cytometry; AP2 beta2 appendage carries R879A mutation | inhibition, % at 10 µM | 340,000 tested, 0.31% active | AID 504490;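 active = inhibition above a set limit, near 3 SD of compounds lacking own fluorescence, cut at about 54% in these data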;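 also: plate controls were DMSO wells for no effect and 5 µM unlabelled arrestin peptide for full effect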
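Test system: GST-tagged AP2 beta2-adaptin appendage (R879A) on 4 µm glutathione beads; also added: fluorescein-tagged arrestin peptide at 50 nM final; timing: 12 min plus 1 h, RT; signal: flow cytometry, FL1 (488/535 nm); read-out: percent drop in bead-associated FITC signal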
sPLA2-III inh: Blocks human group III sPLA2 activity | AID 743126 | 370,000 tested, 0.56% active | inhibition, % at 12.2 µM | QFRET BODIPY PC-A2 liposome hydrolysis, fluorescence;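 active = inhibition above mean plus 3 SD of compounds lying within the high and low control bounds, cut at about 19% in these data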;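 also: 0% = median of test compound wells and 100% = no enzyme DMSO wells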
Lipid droplet: hepatic lipid droplet formation modulation. inhibition, % at 6.5 µM. AML12 mouse hepatocytes, oleate lipid droplets, BODIPY imaging. 240,000 tested, 0.4% active;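 active = lipid droplet intensity inhibited by at least 50%, with more than 500 cells counted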
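Assay system: AML12 hepatocytes (mouse); Probe or stimulus: oleic acid at 100 µM to induce lipid droplet formation; Dosing: compound at 6.5 µM only; Schedule: compound with oleate, overnight; Detection: fluorescence imaging, 20x objective, two fields per well; Measure: % inhibition of lipid droplet signal.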
CendR NRP1 mod: alters CendR peptide binding to human NRP-1; inhibition, % at 25 µM; 360,000 tested, 0.85% active; FAM-RPARPAR peptide binding to NRP-1, fluorescence polarization; O14786;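 active = inhibition or corrected inhibition above about 18%, plus a signal ratio from 0.5 to 1.5, limit read from the data, passing the limit was not always enough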
m5-HT2A agonist: activates the mouse 5-HT2A serotonin receptor. P35363. CHO-K1 mHTR2A beta-arrestin complementation, luminescence; percent of 30 µM serotonin response. activation, % at 7.6 µM. 360,000 tested, 0.66% active. AID 624169;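 active = activation above a run cutoff, the mean activation of all tested compounds plus 3 SD, cut at about 14% in these data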;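 also: 0% = plate median of compound wells and 100% = 30 µM serotonin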
Target sequence (P35363 whole entry, looked up): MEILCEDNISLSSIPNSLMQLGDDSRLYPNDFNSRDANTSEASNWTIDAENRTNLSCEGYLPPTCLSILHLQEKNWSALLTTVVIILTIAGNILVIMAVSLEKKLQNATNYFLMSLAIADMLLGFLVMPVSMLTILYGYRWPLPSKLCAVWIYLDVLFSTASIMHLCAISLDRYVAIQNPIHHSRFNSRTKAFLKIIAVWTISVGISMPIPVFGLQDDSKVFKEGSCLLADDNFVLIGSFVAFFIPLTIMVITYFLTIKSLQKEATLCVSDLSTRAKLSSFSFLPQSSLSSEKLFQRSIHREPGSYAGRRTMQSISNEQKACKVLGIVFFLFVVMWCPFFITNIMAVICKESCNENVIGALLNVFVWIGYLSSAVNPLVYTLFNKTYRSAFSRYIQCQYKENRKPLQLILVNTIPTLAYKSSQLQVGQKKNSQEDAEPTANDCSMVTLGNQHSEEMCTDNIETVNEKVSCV
M18AAP inhibitor: blocks P. falciparum M18 aspartyl aminopeptidase; 290,000 tested, 1.2% active; AID 1822; recombinant PfM18AAP, H-Glu-NHMec fluorogenic cleavage; inhibition, % at 7.35 µM;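 active = inhibition above the campaign mean inhibition over all tested compounds plus 3 SD, cut at about 28% in these data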;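 also: 0% = plate median of test compound wells and 100% = 2 mM ZnCl2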
Starred values were filed as active, the others as inactive. A selection: hits, their analogues and other compounds. The true share with any hit is near 3.3%.

`CCN(CC)c1ccc(-n2c(O)c(C=C3N=c4ccccc4=N3)sc2=S)cc1` gave Arr AP2 block 6, sPLA2-III inh 4, Lipid droplet -41, CendR NRP1 mod -1, m5-HT2A agonist 0 and M18AAP inhibitor 0.
`C=CCN=C1NC(CCc2ccccc2)C(C(=O)OC)=C(C)N1C` (stereo not drawn) gave sPLA2-III inh 14.
For CCOc1cc(NC(=S)NC)c(OCC)cc1NC(=O)c1ccc(OC)cc1 the results were Arr AP2 block 1, sPLA2-III inh 5, Lipid droplet 0, CendR NRP1 mod 21*, m5-HT2A agonist -5 and M18AAP inhibitor -2.
For O=C(NNS(=O)(=O)c1ccc(Br)cc1)c1ccccc1-n1cccc1 the results were Arr AP2 block 3, sPLA2-III inh -11, Lipid droplet 0, CendR NRP1 mod 0, m5-HT2A agonist 4 and M18AAP inhibitor -3.
`Cc1cc(OCC(=O)NCCCn2ccnc2)c2c(C)cc(=O)oc2c1` gave Arr AP2 block -5, sPLA2-III inh 4, Lipid droplet 9, CendR NRP1 mod 20*, m5-HT2A agonist 0 and M18AAP inhibitor -3.
For O=C(NCCO)c1ccc2c(c1)S(=O)(=O)c1ccccc1C2=O the results were Arr AP2 block -8, sPLA2-III inh 1, Lipid droplet 4, CendR NRP1 mod 22*, m5-HT2A agonist 11 and M18AAP inhibitor -7.
`COc1nc(C)cc(C)c1S(=O)(=O)c1ccccc1C` gave Arr AP2 block 21, sPLA2-III inh 3, Lipid droplet -20, CendR NRP1 mod 14, m5-HT2A agonist -8 and M18AAP inhibitor 2.
CC1CCN(C(=O)c2[nH]cnc2C(=O)N[C@H](C)c2ccccc2)CC1 was read as Arr AP2 block 24, sPLA2-III inh 2, CendR NRP1 mod -2 and m5-HT2A agonist 1.
For Cc1ccc(-n2c(O)c(/C=N/Nc3ccc(S(=O)(=O)N4CCOCC4)cc3[N+](=O)[O-])c3ccccc3c2=O)c(C)c1 the results were Arr AP2 block 23, sPLA2-III inh 3, Lipid droplet -9, CendR NRP1 mod 46*, m5-HT2A agonist 6 and M18AAP inhibitor -6.
`CC(C)(C)NC(=O)NC12CC3CC(CC(C3)C1)C2` gave Arr AP2 block 1, sPLA2-III inh -2, Lipid droplet 4, CendR NRP1 mod 22*, m5-HT2A agonist -3 and M18AAP inhibitor -3.
`CSc1ccccc1OCc1cc(C(=O)N(C)CC2COCCO2)no1` (stereo not drawn) gave Arr AP2 block -9, sPLA2-III inh -4, Lipid droplet -2, CendR NRP1 mod 17, m5-HT2A agonist 0 and M18AAP inhibitor -9.
Screening COc1ccc(Br)cc1C1Nc2cccc3cccc(c23)N1 returned Arr AP2 block -3, sPLA2-III inh 0, Lipid droplet -2, CendR NRP1 mod 0, m5-HT2A agonist 5 and M18AAP inhibitor 33*.
Screening COc1ccc(N/C=C2\CCc3ccccc3C2=O)cc1 returned Arr AP2 block 12, sPLA2-III inh 5, Lipid droplet 26, CendR NRP1 mod -69, m5-HT2A agonist -8 and M18AAP inhibitor 37*.
For CCOC(=O)c1c(C)n(C)c2cc([N+](=O)[O-])c(O)c([N+](=O)[O-])c12 the results were Arr AP2 block 6, sPLA2-III inh 4, Lipid droplet -2, CendR NRP1 mod 1, m5-HT2A agonist 4 and M18AAP inhibitor 10.
CCC(=O)NNc1nc2c(F)cccc2s1 was read as Arr AP2 block -21, sPLA2-III inh 1, Lipid droplet 9, CendR NRP1 mod -5, m5-HT2A agonist 2 and M18AAP inhibitor 31*.
N#CC1(c2ccccc2)CCCN1C(=O)c1ccc(Br)cc1 (stereo not drawn) was read as Arr AP2 block -3, sPLA2-III inh 4, Lipid droplet -1, CendR NRP1 mod -8, m5-HT2A agonist -6 and M18AAP inhibitor 1.
For Cc1nnc(-n2cccc2)s1 the results were sPLA2-III inh 3.
O=C(CNC(=O)c1cccs1)N=Nc1c(O)[nH]c2ccc([N+](=O)[O-])cc12 was read as Arr AP2 block 0, sPLA2-III inh 2, Lipid droplet 24, CendR NRP1 mod 30*, m5-HT2A agonist -3 and M18AAP inhibitor 2.
Screening C[C@@H]1CCN(C2CC2)S(=O)(=O)c2c(cccc2N2CC[C@H](N(C)C)C2)O1 returned sPLA2-III inh 16.
`CC(NC(=O)Nc1ccc(O)cc1)(C(F)(F)F)C(F)(F)F` gave Arr AP2 block 2, sPLA2-III inh -3, Lipid droplet -15, CendR NRP1 mod 8, m5-HT2A agonist 1 and M18AAP inhibitor 4.
For CCOC(=O)N1CCN(c2ccc(S(=O)(=O)N3CCC(C)CC3)cc2[N+](=O)[O-])CC1 the results were Arr AP2 block -4, sPLA2-III inh -4, CendR NRP1 mod 6 and m5-HT2A agonist 5.
Cc1ccc(C(C#N)c2ccc(C(=O)c3ccc(F)cc3)cc2)cc1 (stereo not drawn) was read as Arr AP2 block -11, sPLA2-III inh -4, Lipid droplet 10, CendR NRP1 mod 33*, m5-HT2A agonist -7 and M18AAP inhibitor 3.
CCCCOc1ccc(S(=O)(=O)N2CCN(C)CC2)cc1 was read as Arr AP2 block 1, sPLA2-III inh -9, CendR NRP1 mod 26* and m5-HT2A agonist -9.
For CCC(CO)Nc1cccc2c1S(=O)(=O)N(Cc1cn(Cc3ccc(F)cc3)nn1)Cc1ccccc1O2 (stereo not drawn) the results were sPLA2-III inh -17.
C=CCc1cccc(/C=N/NC(=O)C[n+]2ccccc2)c1O was read as Arr AP2 block -4, sPLA2-III inh -6, Lipid droplet 4, CendR NRP1 mod 13, m5-HT2A agonist -4 and M18AAP inhibitor 29*.
CNc1cc(C)nc(-n2nc(C)cc2C)n1 was read as Arr AP2 block 6, sPLA2-III inh 9, CendR NRP1 mod 11, m5-HT2A agonist 3 and M18AAP inhibitor 6.
Screening CCOc1ccc(N=c2scc(-c3ccccc3)n2CCO)cc1 returned Arr AP2 block 6, sPLA2-III inh 5, Lipid droplet 10, CendR NRP1 mod -21, m5-HT2A agonist -3 and M18AAP inhibitor 19.
For CCN(Cc1cc(OC)c(OC)c(OC)c1)S(=O)(=O)c1ccccc1Br the results were sPLA2-III inh -3.
`Cc1ccc(S(=O)(=O)NCc2ccc(C(=O)NC3CCCCC3)cc2)cc1` gave Arr AP2 block -2, sPLA2-III inh -4, Lipid droplet -4, CendR NRP1 mod 5, m5-HT2A agonist -4 and M18AAP inhibitor -8.
COc1cc(Cn2nnc3ccccc32)cc(Br)c1O was read as Arr AP2 block 15, sPLA2-III inh -1, CendR NRP1 mod 23*, m5-HT2A agonist -4 and M18AAP inhibitor 2.
